Measured values as given in ChEMBL document CHEMBL1156262, “Substituted benzothiophene or benzofuran derivatives as a novel class of bone morphogenetic protein-2 up-regulators: synthesis, structure-activity relationships, and preventive bone loss efficacies in senescence accelerated mice (SAMP6) and ovariectomized rats” (J Med Chem, 2010).
Activity calls are given as the source filed them. The rule behind the calls is not given here.

Assays:
[1] = Induction of BMP2 expression in mouse calcarial MC3T3-E1 cells stably transfected with mouse BMP2 promotor-luciferase assessed as upregulation rate at 4 uM; assay type: functional, cell-based
Summary of the method: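 Reporter assay in murine calvarial MC3T3-E1 cells stably carrying the mouse BMP-2 promoter fused to firefly luciferase (pGL4BMP-2). Cells grown in DMEM with 10% heat-inactivated FBS at 37 °C and 5% CO2. Test compounds at 4.0 μM; lovastatin at 0.4 μM as positive control; 0.1% DMSO as negative control. Up-regulation rate = (RLU of test − RLU of negative control)/RLU of negative control × 100.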

Mus musculus [2] = assay: Toxicity in SAMP6 mouse assessed as change in 24 hrs food consumption at 30 mg/kg/day, po after 3 months; assay type: organism-based; parameters: route oral; conditions: in vivo
Summary of the method: (§1)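 SAMP6 mice, n = 5 per group, dosed orally at 30 mg/kg/day in 0.5% methylcellulose for 3 months. Heart, liver, spleen, lung and kidney harvested, weighed and examined histologically. Organ/body weight indexes, body weight, and 24 h water and food intake (g/g body weight) compared with vehicle controls.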

Mus musculus [3] = assay: Induction of bone mineral density in SAMP6 mouse assessed as whole body BMD at 30 mg/kg/day, po measured after 3 months; assay type: functional
Summary of the method: (§2)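 SAMP6 mice, 5 months old, n = 5 per group, given compound in 0.5% methylcellulose by gavage daily. Dual-energy X-ray absorptiometry under pentobarbital anaesthesia (50 mg/kg ip), animals prone, at 0, 4, 8 and 12 weeks of treatment. Regions of interest were whole body, spine and left hind leg.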

Mus musculus [4] = assay: Induction of bone mineral density in SAMP6 mouse assessed as whole body BMD at 30 mg/kg/day, po measured after 2 months; assay type: functional, organism-based; summary of the method: as §2
[5] = Toxicity in po dosed Kunming mouse assessed as mortality treated for 3 days measured after 17 days; assay type: organism-based; conditions: in vivo
Summary of the method: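 Male and female Kunming mice (18-21 g), six per group (three males, three females), were dosed orally at 500 or 700 (mg/kg)/day for 3 days. They were closely watched for deaths over the 3 dosing days and the following 14 days (17 days in total).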

Mus musculus [6] = assay: Toxicity in SAMP6 mouse assessed as increase in body weight at 30 mg/kg/day, po after 3 months; assay type: organism-based; parameters: route oral; conditions: in vivo; summary of the method: as §1
Mus musculus [7] = assay: Toxicity in SAMP6 mouse assessed as pathological changes in kidney at 30 mg/kg/day, po after 3 months by histomorphology; assay type: organism-based; parameters: route oral; conditions: in vivo; summary of the method: as §1
Mus musculus [8] = assay: Induction of bone mineral density in SAMP6 mouse assessed as spine BMD at 30 mg/kg/day, po measured after 3 months; assay type: functional; summary of the method: as §2
Mus musculus [9] = assay: Toxicity in SAMP6 mouse assessed as pathological changes in heart at 30 mg/kg/day, po after 3 months by histomorphology; assay type: organism-based; parameters: route oral; conditions: in vivo; summary of the method: as §1
Mus musculus [10] = assay: Induction of bone formation in SAMP6 mouse right femora assessed as trabecular formation surface percentage at 30 mg/kg/day, po measured after 3 months by bone histomorphometry; assay type: functional, Trabecula
Summary of the method: (§3)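 SAMP6 mice, 5 months old, n = 5 per group (3 male, 2 female), randomized by initial BMD. Given compound in 0.5% methylcellulose by gavage daily for 3 months. Proximal third of the right femur fixed in 4% paraformaldehyde, cut as undecalcified sections, and scored by image analysis for histomorphometry.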

Mus musculus [11] = assay: Toxicity in SAMP6 mouse assessed as pathological changes in spleen at 30 mg/kg/day, po after 3 months by histomorphology; assay type: organism-based; parameters: route oral; conditions: in vivo; summary of the method: as §1
Mus musculus [12] = assay: Induction of BMP2 expression in SAMP6 mouse osteoblast at 30 mg/kg/day, po after 3 months by immunohistochemical analysis; assay type: functional, organism-based
Summary of the method: (§4)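 SAMP6 mice, 5 months old, male and female, n = 5 per group (3 male, 2 female). Dosed by gavage with compound suspended in 0.5% methylcellulose daily for 3 months; the vehicle group received methylcellulose only. Proximal third of the left femur fixed in 4% neutral paraformaldehyde for 24 h, decalcified in 10% EDTA at 4 °C for 4 weeks, then frozen-sectioned at 5 μm. Stained with rabbit polyclonal anti-BMP-2 and an alkaline phosphatase secondary. BMP-2-positive area was taken as a percentage of bone tissue area, averaged over five fields below the epiphyseal plate.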

Mus musculus [13] = assay: Induction of bone mineral density in SAMP6 mouse assessed as left hind leg BMD at 30 mg/kg/day, po measured after 3 months; assay type: functional; summary of the method: as §2
Mus musculus [14] = assay: Induction of bone mineral density in SAMP6 mouse assessed as whole body BMD at 10 mg/kg/day, po measured after 1 month; assay type: functional, organism-based; conditions: 30 mg/kg, in the assay text read “30 mg/kg/day” for “10 mg/kg/day”; summary of the method: as §2
Mus musculus [15] = assay: Induction of BMP2 expression in SAMP6 mouse bone marrow stroma at 30 mg/kg/day, po after 3 months by immunohistochemical analysis; assay type: functional, organism-based; summary of the method: as §4
Mus musculus [16] = assay: Toxicity in SAMP6 mouse assessed as pathological changes in liver at 30 mg/kg/day, po after 3 months by histomorphology; assay type: organism-based; parameters: route oral; conditions: in vivo; summary of the method: as §1
Mus musculus [17] = assay: Induction of BMP2 expression in SAMP6 mouse osteoblast at 10 mg/kg/day, po after 3 months by immunohistochemical analysis; assay type: functional, organism-based; summary of the method: as §4
Mus musculus [18] = assay: Induction of bone formation in SAMP6 mouse right femora assessed as trabecular bone volume percentage at 30 mg/kg/day, po measured after 3 months by bone histomorphometry; assay type: functional, Trabecula; summary of the method: as §3
Mus musculus [19] = assay: Toxicity in SAMP6 mouse assessed as change in 24 hrs water consumption at 30 mg/kg/day, po after 3 months; assay type: organism-based; parameters: route oral; conditions: in vivo; summary of the method: as §1
Mus musculus [20] = assay: Induction of bone mineral density in SAMP6 mouse assessed as whole body BMD at 10 mg/kg/day, po measured after 2 months; assay type: functional, organism-based; conditions: 30 mg/kg, in the assay text read “30 mg/kg/day” for “10 mg/kg/day”; summary of the method: as §2
Mus musculus [21] = assay: Induction of BMP2 expression in SAMP6 mouse cartilage cells at 30 mg/kg/day, po after 3 months by immunohistochemical analysis; assay type: functional, organism-based; summary of the method: as §4
Mus musculus [22] = assay: Toxicity in SAMP6 mouse assessed as pathological changes in lung at 30 mg/kg/day, po after 3 months by histomorphology; assay type: organism-based; parameters: route oral; conditions: in vivo; summary of the method: as §1
Mus musculus [23] = assay: Induction of bone formation in SAMP6 mouse right femora assessed as trabecular resorption surface percentage at 30 mg/kg/day, po measured after 3 months by bone histomorphometry; assay type: functional, Trabecula; summary of the method: as §3
Mus musculus [24] = assay: Induction of bone formation in SAMP6 mouse right femora assessed as average osteoid width at 30 mg/kg/day, po measured after 3 months by bone histomorphometry; assay type: functional; summary of the method: as §3
Mus musculus [25] = assay: Induction of bone mineral density in SAMP6 mouse assessed as spine BMD at 30 mg/kg/day, po measured last 2 months; assay type: functional, organism-based; summary of the method: as §2
Mus musculus [26] = assay: Induction of bone mineral density in SAMP6 mouse assessed as whole body BMD at 30 mg/kg/day, po measured after 2 months

## C[S+]([O-])CC(=O)c1cc2c(Cl)cccc2s1 (centres undefined)
[1]
  Activity: 18.5%

## O=C(/C=C/c1ccccc1Cl)c1cc2ccccc2s1
[1]
  Activity: 2%

## O=C(/C=C/c1ccccc1)c1cc2ccccc2o1
[1]
  Activity: 24.4%

## C[S+]([O-])CC(=O)c1cc2ccccc2s1 (centres undefined)
Mus musculus [2]
  Activity: Non-toxic
Mus musculus [3]
  Activity: 0.072 g/cm2
Mus musculus [4]
  Activity: Active
[5]
  LD50 at 408 h: > 700 mg/kg
Mus musculus [6]
  Activity: Non-toxic
Mus musculus [7]
  Activity: Non-toxic
Mus musculus [8]
  Activity: 0.09 g/cm2
Mus musculus [9]
  Activity: Non-toxic
Mus musculus [10]
  Activity: 5.13%
Mus musculus [11]
  Activity: Non-toxic
Mus musculus [12]
  Activity: Active
Mus musculus [13]
  Activity: 0.05 g/cm2
Mus musculus [14]
  Activity: Active
Mus musculus [15]
  Activity: Active
Mus musculus [16]
  Activity: Non-toxic
Mus musculus [17]
  Activity: Active
Mus musculus [18]
  Activity: 5.95%
Mus musculus [19]
  Activity: Non-toxic
Mus musculus [20]
  Activity: Active
Mus musculus [21]
  Activity: inactive
Mus musculus [22]
  Activity: Non-toxic
Mus musculus [23]
  Activity: 6.45%
Mus musculus [24]
  Activity: 5.85 µm
[1]
  Activity: 19.7%

## C[S+]([O-])CC(=O)c1cc2cc3c(cc2s1)OCO3 (centres undefined)
[1]
  Activity: 0.6%

## CCOC(=O)c1cc2cc(OC)c(OC)cc2s1
[1]
  Activity: 49.9%

## CCOC(=O)c1cc2cc3c(cc2s1)OCO3
Mus musculus [2]
  Activity: Non-toxic
Mus musculus [3]
  Activity: 0.072 g/cm2
Mus musculus [4]
  Activity: Active
Mus musculus [25]
  Activity: Active
[5]
  LD50 at 408 h: > 500 mg/kg
Mus musculus [6]
  Activity: Non-toxic
Mus musculus [7]
  Activity: Non-toxic
Mus musculus [8]
  Activity: 0.091 g/cm2
Mus musculus [9]
  Activity: Non-toxic
Mus musculus [10]
  Activity: 5.55%
Mus musculus [11]
  Activity: Non-toxic
Mus musculus [12]
  Activity: Active
Mus musculus [13]
  Activity: 0.053 g/cm2
Mus musculus [14]
  Activity: Active
Mus musculus [15]
  Activity: Active
Mus musculus [16]
  Activity: Non-toxic
Mus musculus [17]
  Activity: Active
Mus musculus [18]
  Activity: 7.1%
Mus musculus [19]
  Activity: Non-toxic
Mus musculus [20]
  Activity: Active
Mus musculus [21]
  Activity: inactive
Mus musculus [22]
  Activity: Non-toxic
Mus musculus [23]
  Activity: 6.45%
Mus musculus [24]
  Activity: 5.76 µm
[1]
  Activity: 64.2%

## O=C(/C=C/c1ccccc1)c1cc2ccccc2s1
[1]
  Activity: 15.4%

## CCOC(=O)c1cc2ccccc2s1
[1]
  Activity: 8.2%

## COc1ccc(/C=C/C(=O)c2cc3ccccc3s2)cc1
Mus musculus [2]
  Activity: Non-toxic
Mus musculus [26]
  Activity: Active
Mus musculus [3]
  Activity: 0.07 g/cm2
[5]
  LD50 at 408 h: > 500 mg/kg
Mus musculus [6]
  Activity: Non-toxic
Mus musculus [7]
  Activity: Non-toxic
Mus musculus [8]
  Activity: 0.089 g/cm2
Mus musculus [9]
  Activity: Non-toxic
Mus musculus [10]
  Activity: 6.54%
Mus musculus [11]
  Activity: Non-toxic
Mus musculus [12]
  Activity: Active
Mus musculus [13]
  Activity: 0.05 g/cm2
Mus musculus [14]
  Activity: Active
Mus musculus [15]
  Activity: Active
Mus musculus [16]
  Activity: Non-toxic
Mus musculus [17]
  Activity: Active
Mus musculus [18]
  Activity: 8.94%
Mus musculus [19]
  Activity: Non-toxic
Mus musculus [21]
  Activity: inactive
Mus musculus [22]
  Activity: Non-toxic
Mus musculus [23]
  Activity: 6.29%
Mus musculus [24]
  Activity: 5.5 µm
[1]
  Activity: 27.3%

## CCOC(=O)c1ccc2sc(C(=O)/C=C/c3ccccc3Cl)cc2c1
[1]
  Activity: 24%

## CCOC(=O)c1ccc2sc(C(=O)/C=C/c3ccccc3)cc2c1
[1]
  Activity: 12.6%

## CC(=O)c1cc2ccccc2o1
[1]
  Activity: 33.5%

## CCOC(=O)c1cc2cccc(F)c2o1
[1]
  Activity: -18.1%

## CCOC(=O)c1cc2c(Cl)cccc2s1
[1]
  Activity: -0.6%
